Shown is part of a subset that was picked to be rich in hits.
Jurkat NFkB inh = inhibitors of the PMA/ionomycin-induced NF-kB reporter in Jurkat cells | inhibition, % at 4 µM | PMA/ionomycin-induced NF-kB luciferase reporter, luminescence | actives 0.53% (n = 330,000) | AID 435003; in the data active = inhibition above about 50%
XBP1 UPR activ = activators of adaptive arm of unfolded protein response (XBP1) | CHO-XBP1 luciferase reporter, IRE1-XBP1 UPR activation, luminescence; percent of tunicamycin response, DMSO as zero | activation, % at 20 µM | actives 0.33% (n = 330,000) | AID 463104;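 active = versus positive control, 20 µM dose yields 30% or more activation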;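 also: 100% = tunicamycin at 10 µg/mL and 0% = DMSO only wells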
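Material: IRE1-XBP1 luciferase reporter CHO line / Quantity: one thousand reporter cells per well / Buffer or medium: F12 with 10% serum / Compound: 20 µM single concentration, DMSO 1% / Times: 6 h treatment, 37 °C / Detection: Steady-Glo luciferase glow luminescence, 10 min after reagent addition / Benchmarks: tunicamycin high, DMSO low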
CHOP inhibitor = inhibitors of CHOP induction in ER stress response | CHO-K1 CHOP-promoter luciferase, tunicamycin-induced, 15-18 h | inhibition, % at 10 µM | actives 3.8% (n = 220,000) | AID 2732;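 active = compounds that reduced the stress-induced luciferase reporter signal by more than about 70% of percent inhibition, limit read from the data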;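 also: 0% = tunicamycin plus vehicle and 100% = wells without tunicamycin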
697 NFkB inh = inhibitors of the PMA/ionomycin-induced NF-kB reporter in 697 B cells; 697 B-cell NF-kB luciferase reporter, 16 h; inhibition, % at 4 µM; actives 0.33% (n = 330,000); AID 435022; in the data active = inhibition above about 35%
CHOP UPR activ = apoptotic UPR (CHOP) activation; actives 0.34% (n = 330,000); AID 449763; activation, % at 10 µM; CHO-CHOP luciferase reporter, luminescence; percent of tunicamycin response over DMSO baseline;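 active = at 10 µM dose, activation of 40% or more, normalized to positive control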;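 also: 100% = tunicamycin at 10 µg/mL and 0% = DMSO alone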
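Dosing – one dose, 10 µM in 0.5% DMSO · System – CHO-CHOP cells, stable luciferase reporter of PERK-eIF2a-CHOP signalling · Input – 500 cells/well · Control set – tunicamycin 10 µg/mL final as positive, DMSO-only wells as negative · Timing – 6 h compound treatment, 37 °C · Measure – % activation vs tunicamycin · Technique – luminescence read with Steady-Glo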
* marks the source's active call; other numbers are inactive results; · = no result given.

SMILES	Jurkat NFkB inh	XBP1 UPR activ	CHOP inhibitor	697 NFkB inh	CHOP UPR activ
O=C(Nc1ccc(F)cc1F)N1CCCN(c2ccc([N+](=O)[O-])cn2)CC1	6	-5	4	-7	1
Cc1cccc2sc(NC(=O)C3CCN(S(=O)(=O)c4cc([N+](=O)[O-])ccc4Cl)CC3)nc12	23	0	70*	-6	9
O=C(Nc1ccc(C(F)(F)F)cc1Cl)c1ccc(Cn2cc(Br)cn2)o1	-26	-2	73*	-37	-2
Cc1ccccc1-n1c(SCC(=O)c2c(N)n(C3CC3)c(=O)[nH]c2=O)nnc1N1CCOCC1	2	-1	·	24	-1
O=C(Cc1cccs1)Nc1nnc(SCc2ccc(C(F)(F)F)cc2)s1	12	-1	52	-15	-2
Cc1ccc(Cn2nc(-c3ccccc3)nc2-c2ccccc2)cc1	-42	1	75*	-68	2
Cc1ccc(CNC(=O)c2ccc(N3CCC4(CC3)CC(c3ccccc3)=NO4)c(N)c2)cc1	10	5	·	-24	3
CCN1CCN(C(=O)C(=O)c2c(C)[nH]c3ccccc23)CC1	-16	0	-6	16	-1
O=[N+]([O-])c1ccc(O)c(C(C#Cc2ccccc2)N2CCOCC2)c1 (centres undefined)	-7	4	7	13	3
COc1cccc(-c2nc3ccccc3s2)c1	-142	-4	73*	-163	2
CCOC(=O)[C@H]1[C@H]2COc3cc(OC)ccc3[C@@H]2N2C(=O)CN(Cc3ccco3)C(=O)[C@@]12C	-23	1	·	7	0
Cc1occc(=O)c1OC(=O)Nc1ccc(Cl)c(Cl)c1	·	·	96*	·	·
COc1ccccc1OCCNC(=O)CN1C(=O)NC2(CCCCC2)C1=O	-10	0	·	21	0
CCN(CC(=O)NCc1cccs1)C(=O)c1ccc(S(=O)(=O)Nc2ccccc2F)cc1	9	-1	·	3	1
Cc1cccn2c(=O)c3cc(C(=O)NC4CCCCC4)n(C)c3nc12	17	15	·	-19	7
CNc1oc(-c2ccccc2Cl)nc1P(=O)(c1ccccc1)c1ccccc1	8	-3	80*	10	0
CN(C)c1ccc(-c2cc(O)c3ncccc3c2)cc1	0	6	·	-40	25
Cc1ccc(S(=O)(=O)Nc2ccc(-c3nc4ccc(C)cc4s3)cc2)cc1	1	-1	87*	-17	6
CCC(=O)NC(Nc1sc2c(c1C(=O)OC)CCC2)C(Cl)(Cl)Cl (centres undefined)	4	-4	43	3	1
O=c1[nH]cnc2c1sc1nc3c(c(-c4ccc(Cl)cc4)c12)CCC3	-2	-3	85*	-4	1
COc1cc2nc(NC(=O)c3ccc(Cl)cc3)[nH]c(=O)c2cc1OC	0	-2	72*	1	0
COCCn1c(C)cc(C(=O)CSc2cc(C)c3ccccc3n2)c1C	-2	-2	17	14	1
O=C(NNC(=O)C12CC3CC(CC(C3)C1)C2)c1ccccc1[N+](=O)[O-]	25	2	·	5	1
CCOc1ccc(C(=O)C(CN2CCOCC2)c2ccccc2)cc1 (centres undefined)	·	·	-68	·	·
CCOC(=O)c1c(C)[nH]c(N=Nc2cccc(C)c2)c1C	-111	12	71*	-179	3
SMILES	Jurkat NFkB inh	XBP1 UPR activ	CHOP inhibitor	697 NFkB inh	CHOP UPR activ
Cc1cc(NS(=O)(=O)c2ccc(NC(=O)c3cc4cc(Br)ccc4oc3=O)cc2)no1	18	-2	91*	5	-1
O=C(N/N=C/c1cccc(Oc2ccccc2)c1)c1ccccc1Br	-3	0	84*	-60	-2
Cc1ccc(-c2[nH][nH]c(=O)c(=O)c2N=Nc2ccccc2)cc1	-4	5	75*	-30	0
Cc1cc(C)cc(OCC(=O)Nc2ccccc2C(=O)NCc2ccco2)c1	-9	1	66	-14	0
O=C(Nc1ccon1)c1ccc(OC2CCCC2)cc1	-141	0	78*	-19	7
CCOC(=O)c1c(C)nc2ccc(Cl)cc2c1-c1ccccc1	2	-5	82*	20	0
Cc1ccc(NC(=O)C2C3CCC(O3)C2C(=O)O)c(Br)c1 (centres undefined)	-2	3	·	-18	1

Screens: PubChem BioAssay, several laboratories
